Measurements from ChEMBL document CHEMBL3351460, “Structure-Metabolism Relationships in the Glucuronidation of d-Amino Acid Oxidase Inhibitors” (ACS Med Chem Lett, 2014).

Legend:
[1] = Drug metabolism in mouse liver microsomes assessed as glucuronidation of compound measured as compound remaining after 30 mins by LC/MS analysis; assay type: ADME; conditions: read-out: Stability
Method in brief: (§1)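 Liver microsomes (mouse or rat), 0.5 mg protein/mL, incubated at 37 °C with UDPGA (2 mM) as cofactor for glucuronidation. Parent compound remaining was quantified after 30 and 60 min and expressed as % remaining.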

[2] = Drug metabolism in mouse liver microsomes assessed as glucuronidation of compound measured as compound remaining after 60 mins by LC/MS analysis; assay type: ADME; conditions: read-out: Stability; method in brief: as §1
[3] = Drug metabolism in rat liver microsomes assessed as glucuronidation of compound measured as compound remaining after 30 mins by LC/MS analysis; assay type: ADME; conditions: read-out: Stability; method in brief: as §1
[4] = Drug metabolism in rat liver microsomes assessed as glucuronidation of compound measured as compound remaining after 60 mins by LC/MS analysis; assay type: ADME; conditions: read-out: Stability; method in brief: as §1
[5] = biological target: D-amino-acid oxidase (Homo sapiens, UniProt P14920); experiment: Inhibition of human D-amino acid oxidase
[6] = Drug metabolism in human liver microsomes assessed as glucuronidation of compound measured as compound remaining after 30 mins by LC/MS analysis; assay type: ADME; conditions: read-out: Stability
Method in brief: (§2)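 Human liver microsomes (0.5 mg protein/mL) incubated with compound at 37 °C in the presence of UDPGA (2 mM), with a UDPGA-free control incubation. Remaining parent compound quantified after 30 and 60 min and expressed as % remaining.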

[7] = Drug metabolism in human liver microsomes assessed as glucuronidation of compound measured as compound remaining after 60 mins by LC/MS analysis; assay type: ADME; conditions: read-out: Stability; method in brief: as §2
[8] = Oral bioavailability in CD1 mouse at 30 mg/kg; assay type: ADME, organism-based; conditions: in vivo
[9] = Plasma clearance in CD1 mouse at 30 mg/kg, po and 10 mg/kg, iv; assay type: ADME, organism-based

Sequence of D-amino-acid oxidase (P14920 whole entry): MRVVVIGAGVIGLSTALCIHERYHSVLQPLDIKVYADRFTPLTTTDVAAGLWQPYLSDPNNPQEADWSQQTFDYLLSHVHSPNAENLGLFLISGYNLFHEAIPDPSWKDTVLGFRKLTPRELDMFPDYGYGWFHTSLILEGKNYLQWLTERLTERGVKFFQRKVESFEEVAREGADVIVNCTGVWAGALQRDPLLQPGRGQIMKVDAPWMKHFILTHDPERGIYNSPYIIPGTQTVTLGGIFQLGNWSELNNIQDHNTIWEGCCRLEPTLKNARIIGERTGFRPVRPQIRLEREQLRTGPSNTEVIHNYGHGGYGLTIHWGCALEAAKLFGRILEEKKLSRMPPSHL

Compound | remaining at 0.5 h [1] | remaining at 1 h [2] | also measured
O=c1[nH]c2ccccc2cc1O | < 1% | < 1% | –
O=C(O)c1cc(CCc2ccc(Cl)cc2)n[nH]1 | 103% | 102% | IC50 [5]: < 1 µM
O=c1oc2ccccc2cc1O [3-HYDROXYCOUMARIN] | < 1% | < 1% | –
Cc1cc(C(=O)O)n[nH]1 | 92% | 78% | –
O=C(O)c1cc2sccc2[nH]1 | 98% | 100% | –
O=c1[nH]cc(CCc2ccccc2)cc1O | 5% | 3% | –
Oc1noc2cc(Cl)ccc12 | 58% | 33% | –
O=c1cc(CSc2ccc(Cl)c(Cl)c2)occ1O | 20% | 5% | –

More lines, main results first:

remaining at 0.5 h [1] | remaining at 1 h [2] | Compound | also measured
< 1% | < 1% | O=c1[nH]c2cc(F)ccc2cc1O | remaining at 0.5 h [3]: < 1%; remaining at 1 h [4]: < 1%
< 1% | < 1% | O=c1[nH]c2cccc(Cl)c2cc1O | remaining at 0.5 h [3]: < 1%; remaining at 1 h [4]: < 1%
< 1% | < 1% | O=c1[nH]c2c(F)cc(F)cc2n1O | –
77% | 59% | O=c1[nH]nc(CCc2cc(F)cc(F)c2)cc1O | remaining at 0.5 h [3]: 69%; remaining at 0.5 h [6]: 81%; remaining at 1 h [4]: 51%; remaining at 1 h [7]: 62%; bioavailability [8]: 31%; clearance [9]: 39 mL/min/kg
